ChEMBL document CHEMBL6071141, “In vitro and in vivo evaluation of Bombesin-MMAE conjugates for targeted tumour therapy” (Eur J Med Chem, 2024)
Numbered stars: 1 amine (or outer) side, 2 acyl side, 3 side chain; on linkers, the order of the positions; unused ones are H or OH. Bridge positions count the residues as written; N and C are the ends. Square brackets hold non-standard residues; d marks the D form. Peptide text beside a SMILES is read from it. I, II: the chains in the order shown. * marks the point of attachment. Hexanoyl(6-succinimido-3yl) = O=C1CC([*:1])C(=O)N1CCCCCC(=O)[*:2]; Trp(3a,7a-dihydro) = N[C@@H](CC1=CNC2C=CC=CC12)C(=O)O; Dolaproine = CO[C@@H]([C@@H]1CCCN1)[C@@H](C)C(=O)O; Dil = CC[C@H](C)[C@H](NC)[C@@H](CC(=O)O)OC; PABC = O=C(OCc1ccc(N[*:1])cc1)[*:2]; X3 = C[C@@H](N*)[C@@H](O)c1ccccc1; Cit = NC(=O)NCCC[C@H](N)C(=O)O; PEG4 = NCCOCCOCCOCCOCCC(=O)O; NMeV = CN[C@H](C(=O)O)C(C)C; Nle = CCCC[C@H](N)C(=O)O

Tests used:
[1] = Cytotoxicity against human PC-3 cells assessed as inhibition of cell growth incubated for 72 hrs by CellTiter 96 aqueous assay; type: toxicity, cell-based
Outline: (§1)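 PC-3 or MDA-MB-231 cells were treated the day after seeding with serial dilutions, from 2000 nM for conjugates and 100 nM for MMAE, for 72 h. Then the assay was stopped, or run 72 h more after a medium change (single) or re-treatment (double). Controls got 0.05 % DMSO. Read-out was MTS absorbance at 490 nm after 90 min. IC50 by non-linear regression; ≥2 experiments, triplicates.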

[2] = Cytotoxicity against human cells MDA-MB-231 assessed as inhibition of cell growth incubated for 72 hrs by CellTiter 96 aqueous assay; type: toxicity, cell-based; conditions: MDA-MB-231 cells; outline: as §1
[3] = Cytotoxicity against human PC-3 cells assessed as inhibition of cell growth incubated with compound for 72 hrs followed by further incubated for 72 hrs (single treatment) by CellTiter 96 aqueous assay; type: toxicity, cell-based; outline: as §1
[4] = Cytotoxicity against human PC-3 cells assessed as inhibition of cell growth incubated for 72 hrs and followed by treated with compound continued incubation for further 72 hrs (double treatment) after retreatment of compound by CellTiter 96 aqueous assay; type: toxicity, cell-based; outline: as §1
[5] = Cytotoxicity against human MDA-MB-231 cells assessed as inhibition of cell growth incubated with compound for 72 hrs followed by further incubated for 72 hrs (single treatment) by CellTiter 96 aqueous assay; type: toxicity, cell-based; outline: as §1
[6] = Cytotoxicity against human MDA-MB-231 cells assessed as inhibition of cell growth incubated for 72 hrs and followed by treated with compound continued incubation for further 72 hrs (double treatment) after retreatment of compound by CellTiter 96 aqueous assay; type: toxicity, cell-based; outline: as §1
[7] = target: T1, Gastrin-releasing peptide receptor (Homo sapiens, UniProt P30550); assay: Displacement of 125 I- [Tyr4] from bombesin receptor 2 in human PC-3 cells assessed as inhibition by radioligand displacement assay; type: cell-based
T1 sequence (P30550 whole entry): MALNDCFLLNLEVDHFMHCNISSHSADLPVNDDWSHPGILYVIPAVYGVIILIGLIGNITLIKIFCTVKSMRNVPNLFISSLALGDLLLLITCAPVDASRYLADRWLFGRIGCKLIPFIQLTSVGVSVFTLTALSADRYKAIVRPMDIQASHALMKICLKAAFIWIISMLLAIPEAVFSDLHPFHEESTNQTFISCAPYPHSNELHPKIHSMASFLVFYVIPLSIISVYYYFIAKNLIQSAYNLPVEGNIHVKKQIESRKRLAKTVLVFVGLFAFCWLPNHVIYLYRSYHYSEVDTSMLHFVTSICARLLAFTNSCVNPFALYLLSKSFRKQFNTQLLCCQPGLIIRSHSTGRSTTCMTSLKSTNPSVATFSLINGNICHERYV
Outline: (§2)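 Competition binding on membrane preparations from PC-3 or MDA-MB-231 cells against ¹²⁵I-[Tyr⁴]-bombesin, with conjugates at 10 μM–10 pM. IC50 was taken as the concentration giving 50 % inhibition of tracer binding.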

[8] = target: T1, Gastrin-releasing peptide receptor; assay: Displacement of 125 I- [Tyr4] from bombesin receptor 2 in human MDA-MB-231 cells assessed as inhibition by radioligand displacement assay; type: cell-based; outline: as §2
[9] = Displacement of 125 I- [Tyr4] from bombesin receptor 1 (unknown origin) assessed as inhibition by radioligand competitive binding assay; parameters: species or system Homo sapiens
[10] = target: T1, Gastrin-releasing peptide receptor; assay: Displacement of 125 I- [Tyr4] from bombesin receptor 2 (unknown origin) assessed as inhibition by radioligand competitive binding assay
[11] = target: T2, Bombesin receptor subtype-3 (Homo sapiens, UniProt P32247); assay: Displacement of 125 I- [Tyr4] from bombesin receptor 3 (unknown origin) assessed as inhibition by radioligand competitive binding assay
T2 sequence (P32247 whole entry): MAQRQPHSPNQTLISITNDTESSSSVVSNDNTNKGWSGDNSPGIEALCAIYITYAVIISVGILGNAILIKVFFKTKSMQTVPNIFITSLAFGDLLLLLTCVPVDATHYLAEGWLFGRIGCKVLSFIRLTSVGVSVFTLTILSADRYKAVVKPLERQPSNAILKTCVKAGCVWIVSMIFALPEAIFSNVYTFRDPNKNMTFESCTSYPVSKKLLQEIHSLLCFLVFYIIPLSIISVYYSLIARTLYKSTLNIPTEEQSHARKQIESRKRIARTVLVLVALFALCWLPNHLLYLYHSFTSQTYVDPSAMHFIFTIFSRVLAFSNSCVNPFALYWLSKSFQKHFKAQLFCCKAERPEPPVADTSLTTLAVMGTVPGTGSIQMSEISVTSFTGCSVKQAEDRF

## CCCC[C@H](NC(=O)[C@H](CC(C)C)NC(=O)[C@H](Cc1c[nH]cn1)NC(=O)CNC(=O)[C@@H](NC(=O)[C@H](C)NC(=O)[C@H](CC1=CNC2C=CC=CC12)NC(=O)[C@H](CCC(N)=O)NC(=O)[C@H](CC(N)=O)NC(=O)CCOCCOCCOCCOCCNC(=O)[C@H](CSC1CC(=O)N(CCCCCC(=O)N[C@@H](CCC(=O)O)C(=O)N[C@H](C(=O)N[C@@H](CCCNC(N)=O)C(=O)Nc2ccc(COC(=O)N(C)[C@H](C(=O)N[C@H](C(=O)N(C)[C@@H]([C@@H](C)CC)[C@@H](CC(=O)N3CCC[C@H]3[C@H](OC)[C@@H](C)C(=O)N[C@H](C)[C@@H](O)c3ccccc3)OC)C(C)C)C(C)C)cc2)C(C)C)C1=O)NC(C)=O)C(C)C)C(N)=O (stereo partly specified) (I: Ac-C[PEG4]NQ[Trp(3a,7a-dihydro)]AVGHL[Nle]-NH2 / II: EV[Cit][PABC][NMeV]V[Dil][Dolaproine]-X3; linker I:1-II:N via Hexanoyl(6-succinimido-3yl))
[1]
  IC50 at 72 h: 64.1 nM
[2]
  IC50 at 72 h: 344 nM
[3]
  IC50 at 144 h: 18.2 nM
[4]
  IC50 at 144 h: 12.6 nM
[5]
  IC50 at 144 h: 60.1 nM
[6]
  IC50 at 144 h: 52.7 nM
[7]
  IC50: 101 nM
[8]
  IC50: 97.4 nM

## CC(=O)N[C@@H](CS)C(=O)N[C@H](Cc1ccccc1)C(=O)N[C@@H](CCC(N)=O)C(=O)N[C@@H](Cc1c[nH]c2ccccc12)C(=O)N[C@@H](C)C(=O)N[C@H](C(=O)N(C)CC(=O)N[C@@H](Cc1c[nH]cn1)C(=O)N[C@@H](CC(C)C)[C@@H](O)CC(=O)N[C@@H](CC(C)C)C(N)=O)C(C)C
[9]
  IC50: > 10000 nM
[10]
  IC50: 36.3 nM
[11]
  IC50: 3600 nM

## CC(=O)N[C@@H](CS)C(=O)N[C@H](Cc1ccccc1)C(=O)N[C@@H](CCC(N)=O)C(=O)N[C@@H](Cc1c[nH]c2ccccc12)C(=O)N[C@@H](C)C(=O)N[C@H](C(=O)NCCC(=O)N[C@@H](Cc1c[nH]cn1)C(=O)N[C@@H](CC(C)C)[C@@H](O)CC(=O)N[C@@H](CC(C)C)C(N)=O)C(C)C
[9]
  IC50: > 10000 nM
[10]
  IC50: 5290 nM
[11]
  IC50: 5250 nM

## CC[C@H](C)[C@@H]([C@@H](CC(=O)N1CCC[C@H]1[C@H](OC)[C@@H](C)C(=O)N[C@H](C)[C@@H](O)c1ccccc1)OC)N(C)C(=O)[C@@H](NC(=O)[C@H](C(C)C)N(C)C(=O)OCc1ccc(NC(=O)[C@H](CCCNC(N)=O)NC(=O)CNC(=O)[C@H](CCC(=O)O)NC(=O)CCCCCN2C(=O)CC(SC[C@H](NC(C)=O)C(=O)NCCOCCOCCOCCOCCC(=O)N[C@H](Cc3ccccc3)C(=O)N[C@@H](CCC(N)=O)C(=O)N[C@@H](CC3=CSC4C=CC=CC34)C(=O)N[C@@H](C)C(=O)N[C@H](C(=O)NCC(=O)N[C@@H](Cc3c[nH]cn3)C(=O)N[C@@H](CC(C)C)[C@@H](O)CC(=O)N[C@@H](CC(C)C)C(N)=O)C(C)C)C2=O)cc1)C(C)C (stereo partly specified)
[1]
  IC50 at 72 h: 586 nM
[2]
  IC50 at 72 h: 943 nM
[3]
  IC50 at 144 h: 142 nM
[4]
  IC50 at 144 h: 116 nM
[5]
  IC50 at 144 h: 171 nM
[6]
  IC50 at 144 h: 130 nM
[7]
  IC50: 71.1 nM
[8]
  IC50: 76.9 nM

## CCCC[C@H](NC(=O)C[C@H](O)[C@H](CC(C)C)NC(=O)[C@H](Cc1c[nH]cn1)NC(=O)CCNC(=O)[C@@H](NC(=O)[C@H](C)NC(=O)[C@H](Cc1c[nH]c2ccccc12)NC(=O)[C@H](CCC(N)=O)NC(=O)[C@@H](Cc1ccccc1)NC(C)=O)C(C)C)C(=O)N[C@@H](CS)C(N)=O
[9]
  IC50: > 10000 nM
[10]
  IC50: > 10000 nM
[11]
  IC50: > 1000 nM

## CC(=O)N[C@H](Cc1ccccc1)C(=O)N[C@@H](CCC(N)=O)C(=O)N[C@@H](Cc1c[nH]c2ccccc12)C(=O)N[C@@H](C)C(=O)N[C@H](C(=O)NCC(=O)N[C@@H](Cc1c[nH]cn1)C(=O)N[C@@H](CC(C)C)[C@@H](O)CC(=O)N[C@@H](CC(C)C)C(=O)N[C@@H](CS)C(N)=O)C(C)C
[9]
  IC50: > 10000 nM
[10]
  IC50: > 10000 nM
[11]
  IC50: 10.1 nM

## CCCC[C@H](NC(=O)[C@H](CC(C)C)NC(=O)[C@H](Cc1c[nH]cn1)NC(=O)CNC(=O)[C@@H](NC(=O)[C@H](C)NC(=O)[C@H](CC1=CNC2C=CC=CC12)NC(=O)[C@H](CCC(N)=O)NC(=O)[C@H](CC(N)=O)NC(=O)CCOCCOCCOCCOCCNC(=O)[C@H](CSC1CC(=O)N(CCCCCC(=O)N[C@@H](CCC(=O)O)C(=O)NCC(=O)N[C@@H](CCCNC(N)=O)C(=O)Nc2ccc(COC(=O)N(C)[C@H](C(=O)N[C@H](C(=O)N(C)[C@@H]([C@@H](C)CC)[C@@H](CC(=O)N3CCC[C@H]3[C@H](OC)[C@@H](C)C(=O)N[C@H](C)[C@@H](O)c3ccccc3)OC)C(C)C)C(C)C)cc2)C1=O)NC(C)=O)C(C)C)C(N)=O (stereo partly specified) (I: Ac-C[PEG4]NQ[Trp(3a,7a-dihydro)]AVGHL[Nle]-NH2 / II: EG[Cit][PABC][NMeV]V[Dil][Dolaproine]-X3; linker I:1-II:N via Hexanoyl(6-succinimido-3yl))
[1]
  IC50 at 72 h: 830 nM
[2]
  IC50 at 72 h: 1260 nM
[3]
  IC50 at 144 h: 248 nM
[4]
  IC50 at 144 h: 200 nM
[5]
  IC50 at 144 h: 270 nM
[6]
  IC50 at 144 h: 217 nM
[7]
  IC50: 83.2 nM
[8]
  IC50: 79.3 nM
